Source: ChEMBL document CHEMBL1955763, “Antimicrobial activity of sulfonamides containing 5-chloro-2-hydroxybenzaldehyde and 5-chloro-2-hydroxybenzoic acid scaffold” (Eur J Med Chem, 2012)
Values after ≈ are worked out from the molar mass of the structure shown.

How the values were obtained:
HepG2 = assay: Cytotoxicity against human HepG2 cells after 24 hrs by MTS assay; type: cell-based; settings: HepG2, 24 h
Summary of the method: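 Hep G2 human liver cells (passage 3–4), 10 000 per well, in MEM with 1% glutamine, 10% fetal serum and 1% non-essential amino acids. Compounds were added from DMSO at eight increasing concentrations in quadruplicate. Exposure was 24 h at 37 °C in 5% CO₂, then MTS reagent for 1.5 h. Formazan was read at 490 nm and IC₅₀ derived as 50% of control viability.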

[1] = Selectivity ratio of IC50 for human HepG2 cell sto MIC100 for Mycobacterium kansasii 235/80; type: functional
[2] = Selectivity ratio of IC50 for human HepG2 cell sto MIC90 for Staphylococcus aureus CCM 4516/08; type: functional
Mycobacterium kansasii [3] = assay: Antimycobacterial activity against Mycobacterium kansasii 235/80 after 14 days; type: functional; settings: 235/80, 336 h
Summary of the method: (§1)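 Micromethod MIC in Sula semisynthetic medium, with compounds added as DMSO solutions at […]. Incubation at 37 °C. Inocula: M. kansasii 235/80 at dilution 10⁻⁴, clinical isolate 6509/96 at 10⁻⁵.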

Mycobacterium kansasii [4] = assay: Antimycobacterial activity against Mycobacterium kansasii 6509/96 after 21 days; type: functional; settings: 6509/96, 504 h; summary of the method: as §1
[5] = test system: Staphylococcus epidermidis; assay: Antibacterial activity against methicillin-resistant Staphylococcus epidermidis H 6966/08 after 48 hrs by broth microdilution method; type: functional; settings: H 6966/08, 48 h
Summary of the method: (§2)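 Microdilution broth method modified from M07-A07, in Mueller-Hinton broth at pH 7.4 (±0.2). Compounds were dissolved in DMSO. Inoculum was made in sterile water to 0.5 McFarland (1.5 × 10⁸ CFU/mL). MIC was taken as IC₉₀, meaning ≥90% growth reduction versus the drug-free control. Growth was read visually and by absorbance at 540 nm.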

[6] = test system: Mycobacterium tuberculosis; assay: Antituberculosis activity against Mycobacterium tuberculosis H37Rv after 18 hrs by alamar blue assay; type: functional, organism-based
Staphylococcus aureus [7] = assay: Antibacterial activity against Staphylococcus aureus CCM 4516/08 after 48 hrs by broth microdilution method; type: functional; settings: CCM 4516/08, 48 h
Summary of the method: (§3)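 Broth microdilution modified from standard M07-A07 in Mueller-Hinton broth at pH 7.4 (±0.2). Compounds were dissolved in DMSO. Inoculum in sterile water was adjusted to 0.5 McFarland (1.5 × 10⁸ CFU/mL). MIC was taken as IC₉₀, i.e. ≥90% growth reduction versus control, read visually and spectrophotometrically at 540 nm.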

Staphylococcus aureus [8] = assay: Antibacterial activity against methicillin-resistant Staphylococcus aureus H 5996/08 after 48 hrs by broth microdilution method; type: functional; settings: H 5996/08, 48 h; summary of the method: as §2
Mycobacterium kansasii [9] = assay: Antimycobacterial activity against Mycobacterium kansasii 235/80 after 7 days; type: functional; settings: 235/80, 168 h; summary of the method: as §1
Mycobacterium avium [10] = assay: Antimycobacterial activity against isoniazid-, rifampicin-, ofloxacin-, ethambutol-resistant Mycobacterium avium 330/88 after 21 days; type: functional; settings: 330/88, 504 h
Summary of the method: (§4)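 Micromethod in Sula semisynthetic medium, with compounds added as DMSO solutions over a two-fold series from 1000 down to 1. Inoculum for M. avium 330/88 was a 10⁻⁵ dilution. Plates were incubated at 37 °C and MIC was read after 14 and 21 days.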

Mycobacterium avium [11] = assay: Antimycobacterial activity against isoniazid-, rifampicin-, ofloxacin-, ethambutol-resistant Mycobacterium avium 330/88 after 14 days; type: functional; settings: 330/88, 336 h; summary of the method: as §4
Mycobacterium kansasii [12] = assay: Antimycobacterial activity against Mycobacterium kansasii 6509/96 after 7 days; type: functional; settings: 6509/96, 168 h; summary of the method: as §1
Mycobacterium kansasii [13] = assay: Antimycobacterial activity against Mycobacterium kansasii 235/80 after 21 days; type: functional; settings: 235/80, 504 h; summary of the method: as §1
[14] = Selectivity ratio of IC50 for human HepG2 cell sto MIC100 for Mycobacterium kansasii 6509/96; type: functional
[15] = test system: Mycobacterium tuberculosis; assay: Antimycobacterial activity against Mycobacterium tuberculosis H37Rv 331/88 after 14 days; type: functional; settings: H37Rv 331/88, 336 h
[16] = test system: Mycobacterium tuberculosis; assay: Antimycobacterial activity against Mycobacterium tuberculosis H37Rv 331/88 after 21 days; type: functional; settings: H37Rv 331/88, 504 h; summary of the method: as §4
Staphylococcus aureus [17] = assay: Antibacterial activity against methicillin-resistant Staphylococcus aureus H 5996/08 after 24 hrs by broth microdilution method; type: functional; settings: H 5996/08, 24 h; summary of the method: as §2
[18] = test system: Staphylococcus epidermidis; assay: Antibacterial activity against methicillin-resistant Staphylococcus epidermidis H 6966/08 after 24 hrs by broth microdilution method; type: functional; settings: H 6966/08, 24 h; summary of the method: as §2
Staphylococcus aureus [19] = assay: Antibacterial activity against Staphylococcus aureus CCM 4516/08 after 24 hrs by broth microdilution method; type: functional; settings: CCM 4516/08, 24 h; summary of the method: as §2
Mycobacterium kansasii [20] = assay: Antimycobacterial activity against Mycobacterium kansasii 6509/96 after 14 days; type: functional; settings: 6509/96, 336 h; summary of the method: as §1
Aspergillus fumigatus = assay: Antifungal activity against Aspergillus fumigatus 231 after 24 hrs by broth microdilution method; type: functional; settings: Aspergillus fumigatus, 231, 24 h
Summary of the method: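 Microdilution broth per CLSI M27-A3 (yeasts) or M38-A2 (moulds) in RPMI 1640 with glutamine, buffered to pH 7.0 with 0.165 mol MOPS. Compounds were in DMSO. Final inoculum was 5 × 10³ ± 0.2 CFU/mL. Other conditions matched the antibacterial assay, with MIC as IC₉₀ read visually and at 540 nm. Determined twice, in duplicate.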

Pseudomonas aeruginosa = assay: Antibacterial activity against Pseudomonas aeruginosa CCM 1961 after 24 hrs by broth microdilution method; type: functional; settings: CCM 1961, 24 h; summary of the method: as §3
Klebsiella pneumoniae [21] = assay: Antibacterial activity against Klebsiella pneumoniae D 11750/08 after 24 hrs by broth microdilution method; type: functional; settings: D 11750/08, 24 h; summary of the method: as §3
Klebsiella pneumoniae [22] = assay: Antibacterial activity against ESBL-positive Klebsiella pneumoniae J 14368/08 after 24 hrs by broth microdilution method; type: functional; settings: J 14368/08, 24 h; summary of the method: as §3
[23] = test system: Mycobacterium avium complex sp.; assay: Antimycobacterial activity against Mycobacterium avium complex; type: functional
[24] = Selectivity ratio of IC50 for human HepG2 cell sto MIC90 for methicillin-resistant Staphylococcus aureus H 5996/08; type: functional
Escherichia coli = assay: Antibacterial activity against Escherichia coli CCM 4517 after 24 hrs by broth microdilution method; type: functional; settings: CCM 4517, 24 h; summary of the method: as §3

SMILES | IC50 (HepG2) | Ratio [1] | Ratio [2] | MIC (Mycobacterium kansasii [3]) | MIC (Mycobacterium kansasii [4]) | MIC [5] | MIC (Staphylococcus aureus [7]) | MIC (Staphylococcus aureus [8]) | MIC (Mycobacterium kansasii [9]) | MIC (Mycobacterium avium [10]) | MIC (Mycobacterium avium [11]) | MIC (Mycobacterium kansasii [12]) | MIC (Mycobacterium kansasii [13]) | Ratio [14] | MIC [15] | MIC [16] | MIC (Staphylococcus aureus [17]) | MIC [18] | MIC (Staphylococcus aureus [19]) | MIC (Mycobacterium kansasii [20]) | other results
Nc1ccc(S(=O)(=O)Nc2nccs2)cc1 [SULFATHIAZOLE] | 4.16 mM | 1040.3 | 33.2 | 4 µM (≈ 1.02 µg/mL) | 2 µM (≈ 0.511 µg/mL) | > 500 µM | 62.5 µM (≈ 16 µg/mL) | 125 µM (≈ 31.9 µg/mL) | 2 µM (≈ 0.511 µg/mL) | 62.5 µM (≈ 16 µg/mL) | 62.5 µM (≈ 16 µg/mL) | 1 µM (≈ 0.255 µg/mL) | 4 µM (≈ 1.02 µg/mL) | 1040.3 | 32 µM (≈ 8.17 µg/mL) | 62.5 µM (≈ 16 µg/mL) | 62.5 µM (≈ 16 µg/mL) | > 500 µM | 31.2 µM (≈ 7.98 µg/mL) | 2 µM (≈ 0.511 µg/mL) | IC50 [6]: ≥ 5 µM
Cc1cc(NS(=O)(=O)c2ccc(N)cc2)no1 [SULFAMETHOXAZOLE] | 2.62 mM | 163.9 | 5.2 | 16 µM (≈ 4.05 µg/mL) | 4 µM (≈ 1.01 µg/mL) | 500 µM (≈ 127 µg/mL) | 500 µM (≈ 127 µg/mL) | 250 µM (≈ 63.3 µg/mL) | 8 µM (≈ 2.03 µg/mL) | 62.5 µM (≈ 15.8 µg/mL) | 32 µM (≈ 8.11 µg/mL) | 4 µM (≈ 1.01 µg/mL) | 16 µM (≈ 4.05 µg/mL) | 163.9 | 32 µM (≈ 8.11 µg/mL) | 32 µM (≈ 8.11 µg/mL) | 62.5 µM (≈ 15.8 µg/mL) | 250 µM (≈ 63.3 µg/mL) | 250 µM (≈ 63.3 µg/mL) | 4 µM (≈ 1.01 µg/mL) | MIC (Aspergillus fumigatus): 250 µM (≈ 63.3 µg/mL); MIC (Pseudomonas aeruginosa): ≥ 500 µM; MIC (Klebsiella pneumoniae [21]): ≥ 500 µM; MIC (Klebsiella pneumoniae [22]): ≥ 500 µM; MIC50 [23]: 30 µg/mL (≈ 118 µM); MIC80 [23]: 30 µg/mL (≈ 118 µM); Ratio [24]: 5.2; MIC (Escherichia coli): ≥ 500 µM
